Data as given in ChEMBL document CHEMBL1121519, “Basic antiinflammatory compounds. N,N',N''-Trisubstituted guanidines” (J Med Chem, 1980).

Columns and labels:
[1] = target: T1, Cyclooxygenase (Bos taurus) (UniProt O62664+O62698); test: Inhibition of prostaglandin synthetase in bovine seminal vesicle microsomes using Beckman liquid scintillation counter at 10 e-5 M; conditions: Microsome
[2] = Tested for percent inhibition of carrageenan paw edema in rat, administered orally at a dose of one tenth of lethal dose; format: organism-based; conditions: in vivo, po
Summary of the method: (§1)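 1 h later, 0.1 mL of 1% carrageenan was injected into the right hind-paw plantar tissue. Paw swelling was measured by mercury-displacement plethysmometry 3 h after carrageenan, compared with controls.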

Rattus norvegicus [3] = test: Tested for percent inhibition of carrageenan paw edema in rat, administered orally at a dose of one tenth of oral lethal dose in mice; format: functional
Summary of the method: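 Sprague-Dawley rats fasted 18 h; compound suspended in 0.5% carboxymethylcellulose, given orally 1 h before 0.1 mL of 1% carrageenan suspension injected into the plantar tissue of the right hind paw. Paw swelling measured by mercury-displacement plethysmometry 3 h after carrageenan, treated versus controls. Mouse oral LD50 was from the Litchfield-Wilcoxon method with four mice per dose.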

Rattus norvegicus [4] = test: Minimum effective dose against adjuvant arthritis on prophylactic dosing (peroral administration); format: functional; conditions: po, read-out: MED
Summary of the method: (§2)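 Female Lewis rats given adjuvant arthritis by plantar M. butyricum in mineral oil. Oral daily dosing either from adjuvant day to day 28 (continuous), day 16 to day 28 (therapeutic), or day 5 pre- to day 5 postadjuvant (prophylactic). MED: lowest dose producing significant (p < 0.05) inhibition of noninjected paw swelling on day 28, by plethysmometry.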

Rattus norvegicus [5] = test: Effective dose against nystatin edema(peroral administration); format: functional; conditions: po
[6] = Lethal dose in mice determined by Litchfield and Wilcoxon methods after peroral administration.; format: toxicity, organism-based; conditions: mouse, in vivo, po
Summary of the method: (§3)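 Median lethal dose found after oral dosing of mice, four mice per dose level, and calculated by the Litchfield–Wilcoxon method.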

Rattus norvegicus [7] = test: Effective dose against gastroulcerogenic activity (peroral administration); format: functional; conditions: po
Summary of the method: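 Groups of six Sprague-Dawley rats given oral doses once daily for 3 days; inner stomach surface examined for lesions 24 h after last dose. ED50 is the dose giving macroscopically visible lesions in 50% of rats.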

Rattus norvegicus [8] = test: Effective dose against analgesic activity (peroral administration); format: functional; conditions: po
Rattus norvegicus [9] = organism: Rattus norvegicus; test: Minimum effective dose is the lowest dose preventing any futher increase in body temperature; format: functional; conditions: read-out: MED
Summary of the method: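 Antipyretic test, oral dosing; MED defined as the lowest dose preventing any further increase of body temperature.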

Rattus norvegicus [10] = test: Effective dose against carrageenan edema(peroral administration); format: functional; conditions: po
Summary of the method: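 Sprague-Dawley rats fasted 18 h, dosed orally in 0.5% carboxymethylcellulose suspension 1 h before 0.1 mL of 1% carrageenan into right hind paw plantar tissue. Paw swelling in treated versus control rats measured 3 h post-carrageenan by mercury-displacement plethysmometry; ED50 given in mg/kg po.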

Rattus norvegicus [11] = test: Minimum effective dose against adjuvant arthritis on administration); format: functional; conditions: read-out: MED; summary of the method: as §2
Rattus norvegicus [12] = test: Minimum effective dose against adjuvant arthritis on therapeutic dosing (peroral administration); format: functional; conditions: po, read-out: MED; summary of the method: as §2
Rattus norvegicus [13] = test: Percent inhibition of carrageenan paw edema in rat, administered orally at a dose of one tenth of oral lethal dose in mice; format: functional; summary of the method: as §1
Rattus norvegicus [14] = organism: Rattus norvegicus; test: Tested for enhancement in the rat paw not injected with carrageenan.; format: functional
Rattus norvegicus [15] = test: Total score is the sum of scores obtained in the adjuvant arthritis, acute toxicity, carrageenan edema, and prostaglandin synthetase assay; format: functional
Rattus norvegicus [16] = organism: Rattus norvegicus; test: Average percent inhibition (arthritis score=1) of the swelling of both injected and non injected paw was measured; […]; format: functional
Rattus norvegicus [17] = organism: Rattus norvegicus; test: Tested for inhibition in the rat paw injected with carrageenan.; format: functional; design: concentration or dose not given beside the values
[18] = Toxic score (3) was measured as lethal dose in orally administered mice; format: toxicity, organism-based; conditions: mouse, in vivo, po
Summary of the method: (§4)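 Score derived from mouse oral LD50 (Litchfield–Wilcoxon, four mice per dose), in mg/kg: >1000 = 3; 500-1000 = 2; <500 = 1.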

Rattus norvegicus [19] = organism: Rattus norvegicus; test: Average percent inhibition (arthritis score=1) of the swelling of both injected and non injected paw was measured;values ranges from: […]-[…]; format: functional
Rattus norvegicus [20] = test: Tested for inhibition at the dose of 5(mg/kg)/day in the rat paw not injected with carrageenan.; format: functional; conditions: in the assay text read “adjuvant” for “carrageenan”
Summary of the method: (§5)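 Adjuvant-induced arthritis, female Lewis rats, six per group: M. butyricum in mineral oil (3 mg/mL, 0.1 mL) injected into right hind paw plantar tissue. Daily oral dosing from adjuvant day to day 28, 10 or 5 (mg/kg)/day according to mouse oral LD50 (≥1000 or <1000 mg/kg). Injected and noninjected paw swelling read by mercury-displacement plethysmometry on day 28.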

Rattus norvegicus [21] = organism: Rattus norvegicus; test: Average percent inhibition (arthritis score) of the swelling of both injected and non injected paw was measured; […]; format: functional
Rattus norvegicus [22] = organism: Rattus norvegicus; test: Tested for inhibition in the rat paw not injected with […].; format: functional; design: concentration or dose not given beside the values; summary of the method: as §5
[23] = Toxic score (1) was measured as lethal dose in orally administered mice; format: toxicity, organism-based; conditions: in vivo, po; summary of the method: as §4
Rattus norvegicus [24] = organism: Rattus norvegicus; test: Average percent inhibition (arthritis score=3) of the swelling of both injected and non injected paw was measured; format: functional
Summary of the method: (§6)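 Adjuvant arthritis in inbred female Lewis rats, groups of six, acclimatized 2 weeks. Arthritis induced by injecting 0.1 mL M. butyricum in mineral oil (3 mg/mL) into right hind paw plantar tissue. Oral dosing daily from adjuvant day to day 28: 10 (mg/kg)/day if mouse oral LD50 ≥1000 mg/kg, else 5 (mg/kg)/day. Swelling of injected and noninjected paws measured day 28 by mercury-displacement plethysmometry; mean percent inhibition scored 0–3.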

Rattus norvegicus [25] = organism: Rattus norvegicus; test: Average percent inhibition (arthritis score=2) of the swelling of both injected and non injected paw was measured;values ranges from: […]-[…]; format: functional
[26] = target: T1, Cyclooxygenase (Bos taurus); test: Tested for Prostaglandin Synthetase inhibition in Bovine seminal vesicle microsomes using Beckman liquid scintillation counter at 10 e-5 M; conditions: Microsome
[27] = Toxic score was measured as lethal dose in orally administered mice;Values ranges from: 500-1000; format: toxicity, organism-based; conditions: mouse, in vivo, po; summary of the method: as §4
Rattus norvegicus [28] = organism: Rattus norvegicus; test: Average percent inhibition (arthritis score=0) of the swelling of both injected and non injected paw was measured; format: functional; summary of the method: as §6
Rattus norvegicus [29] = test: Tested for percent enhancement of carrageenan paw edema in rat, administered orally at a dose of one tenth of oral lethal dose in mice; format: functional; summary of the method: as §1
Rattus norvegicus [30] = organism: Rattus norvegicus; test: Average percent inhibition (arthritis score)of the swelling of both injected and non injected paw was measured; format: functional; summary of the method: as §6
Rattus norvegicus [31] = organism: Rattus norvegicus; test: Tested for enhancement in the rat paw injected with carrageenan.; format: functional
Rattus norvegicus [32] = organism: Rattus norvegicus; test: Average percent inhibition of the swelling of both injected and non injected paw was measured; format: functional; summary of the method: as §6
Rattus norvegicus [33] = organism: Rattus norvegicus; test: Average percent inhibition of the swelling of both injected and non injected paw was measured; […]; format: functional
[34] = Inhibitory concentration against PG synthetase; format: functional
[35] = Lethal dose in mice(peroral administration); format: toxicity, organism-based; conditions: mouse, in vivo, po; summary of the method: as §3
[36] = Lethal dose in rats(peroral administration); format: toxicity, organism-based; conditions: rat, in vivo, po
Rattus norvegicus [37] = organism: Rattus norvegicus; test: Average percent inhibition (arthritis score)of the swelling of both injected and non injected paw was measured; […]; format: functional

CCCCCC/N=C(\Nc1nccs1)Nc1cc(C)nc2ccccc12
inhibition [1]: -23.8%
LD50 [2]: 8 mg/kg

COc1ccc2c(c1)c(CC(=O)O)c(C)n2C(=O)c1ccc(Cl)cc1 [INDOMETHACIN]
LD50 (Rattus norvegicus [3]): 12 mg/kg
minimal effective dose (Rattus norvegicus [4]): 2 mg/kg
ED50 (Rattus norvegicus [5]): > 6 mg/kg
LD50 [6]: 24.3 mg/kg
ED50 (Rattus norvegicus [7]): 4.6 mg/kg
ED50 (Rattus norvegicus [8]): 6.5 mg/kg
minimal effective dose (Rattus norvegicus [9]): 1.6 mg/kg
ED50 (Rattus norvegicus [10]): 3.5 mg/kg
minimal effective dose (Rattus norvegicus [11]): 1 mg/kg
minimal effective dose (Rattus norvegicus [12]): < 1 mg/kg

Cc1cc(N/C(=N/C2CCCCCCC2)Nc2nccs2)c2ccccc2n1
Inhibition (Rattus norvegicus [13]): 62%
Enhancement (Rattus norvegicus [14]): 8%
inhibition [1]: 55.1%
LD50 [6]: > 1000 mg/kg
Total score (Rattus norvegicus [15]): 9
Inhibition (Rattus norvegicus [16]): 29%
Inhibition (Rattus norvegicus [17]): 21%
LD50 [18]: > 1000 mg/kg

CCCC/N=C(/Nc1nccs1)Nc1cc(C)nc2ccccc12
Inhibition (Rattus norvegicus [19]): 29%
Inhibition (Rattus norvegicus [13]): 89%
Inhibition (Rattus norvegicus [20]): 34%
inhibition [1]: 0.6%
LD50 [6]: 800 mg/kg
Total score (Rattus norvegicus [15]): 6

Cc1cc(/N=C(\Nc2cc(C)nc3ccccc23)NC2CCCCC2)sn1
Inhibition (Rattus norvegicus [13]): 48%
inhibition [1]: 83.2%
LD50 [6]: > 1000 mg/kg
Total score (Rattus norvegicus [15]): 9
Inhibition (Rattus norvegicus [17]): 1%
LD50 [18]: > 1000 mg/kg
Inhibition (Rattus norvegicus [21]): 29%
Inhibition (Rattus norvegicus [22]): 21%

Cc1cc(N/C(=N\C(C)(C)C)Nc2nccs2)c2ccccc2n1
Inhibition (Rattus norvegicus [13]): 34%
Inhibition (Rattus norvegicus [20]): 60%
LD50 [23]: < 500 mg/kg
inhibition [1]: 100%
LD50 [6]: 200 mg/kg
Total score (Rattus norvegicus [15]): 8
Inhibition (Rattus norvegicus [24]): >=50%

Cc1cc(N/C(=N\C2CC2)Nc2nccs2)c2ccccc2n1
Inhibition (Rattus norvegicus [13]): 65%
Inhibition (Rattus norvegicus [25]): 49%
inhibition [1]: 15.8%
LD50 [6]: 600 mg/kg
Total score (Rattus norvegicus [15]): 7
Inhibition (Rattus norvegicus [17]): 53%
Inhibition (Rattus norvegicus [22]): 30%

Cc1cc(N/C(=N/C2CCCCC2)NC2NC=CS2)c2ccccc2n1 (stereo not drawn)
Inhibition (Rattus norvegicus [13]): 33%
LD50 [6]: > 1000 mg/kg
inhibition [26]: 12.6%

CCOc1cc(N/C(=N/C(C)(C)C)Nc2nccs2)c2ccccc2n1
Inhibition (Rattus norvegicus [13]): 39%
LD50 [27]: 1000 mg/kg
Inhibition (Rattus norvegicus [28]): <10%
inhibition [1]: 88.9%
LD50 [6]: 800 mg/kg
Total score (Rattus norvegicus [15]): 6
Inhibition (Rattus norvegicus [17]): 8%
Inhibition (Rattus norvegicus [22]): 13%

CCOC(=O)c1csc(/N=C(\Nc2cc(C)nc3ccccc23)NC2CCCCC2)n1
inhibition [1]: 89.8%
LD50 [6]: > 1000 mg/kg
Total score (Rattus norvegicus [15]): 7
Inhibition (Rattus norvegicus [16]): 29%
Inhibition (Rattus norvegicus [17]): 4%
LD50 [18]: > 1000 mg/kg
Enhancement (Rattus norvegicus [29]): 1%
Inhibition (Rattus norvegicus [22]): 24%

CCC(C)(C)/N=C(/Nc1nccs1)Nc1cc(C)nc2ccccc12
Inhibition (Rattus norvegicus [13]): 53%
LD50 [23]: < 500 mg/kg
inhibition [1]: 100%
LD50 [6]: 400 mg/kg
Total score (Rattus norvegicus [15]): 9
Inhibition (Rattus norvegicus [17]): 59%
Inhibition (Rattus norvegicus [30]): >=50%
Inhibition (Rattus norvegicus [22]): 55%

Cc1csc(/N=C(\Nc2cc(C)nc3ccccc23)NC2CCCCC2)n1
Inhibition (Rattus norvegicus [13]): 38%
Enhancement (Rattus norvegicus [14]): 23%
inhibition [1]: 89.3%
LD50 [6]: > 1000 mg/kg
Total score (Rattus norvegicus [15]): 7
Enhancement (Rattus norvegicus [31]): 15%
LD50 [18]: > 1000 mg/kg
Inhibition (Rattus norvegicus [32]): <10%

Cc1cc(N/C(=N/c2ccccc2)Nc2nccs2)c2ccccc2n1
Inhibition (Rattus norvegicus [13]): 59%
Inhibition (Rattus norvegicus [33]): 49%
inhibition [1]: 83.8%
LD50 [6]: > 1000 mg/kg
Total score (Rattus norvegicus [15]): 10
Inhibition (Rattus norvegicus [17]): 46%
LD50 [18]: > 1000 mg/kg
Inhibition (Rattus norvegicus [22]): 47%

Cc1cc(/N=C(\Nc2nccs2)NC2CCCCC2)c2ccccc2n1 [TIMEGADINE]
Inhibition (Rattus norvegicus [13]): 68%
minimal effective dose (Rattus norvegicus [4]): 10 mg/kg
IC50 [34]: 2.5 µM
ED50 (Rattus norvegicus [5]): 26.5 mg/kg
inhibition [1]: 100%
LD50 [6]: > 1000 mg/kg
Total score (Rattus norvegicus [15]): 12
ED50 (Rattus norvegicus [7]): 170 mg/kg
LD50 [35]: > 1000 mg/kg
Inhibition (Rattus norvegicus [17]): 53%
ED50 (Rattus norvegicus [8]): 68.5 mg/kg
minimal effective dose (Rattus norvegicus [9]): 12.4 mg/kg
ED50 (Rattus norvegicus [10]): 29.6 mg/kg
LD50 [36]: 1220 mg/kg
LD50 [18]: > 1000 mg/kg
minimal effective dose (Rattus norvegicus [11]): 3 mg/kg
Inhibition (Rattus norvegicus [22]): 63%
Inhibition (Rattus norvegicus [24]): >=50%
minimal effective dose (Rattus norvegicus [12]): 10 mg/kg

Cc1cc(N/C(=N/C(C)(C)C)Nc2nnc(C)s2)c2ccccc2n1
Inhibition (Rattus norvegicus [13]): 85%
Inhibition (Rattus norvegicus [37]): 49%
inhibition [1]: 33%
LD50 [6]: > 1000 mg/kg
Total score (Rattus norvegicus [15]): 9
Inhibition (Rattus norvegicus [17]): 45%
LD50 [18]: > 1000 mg/kg
Inhibition (Rattus norvegicus [22]): 51%
